In ChEMBL document CHEMBL3352483, “Synthesis, structure-activity relationships and biological evaluation of barbigerone analogues as anti-proliferative and anti-angiogenesis agents” (Bioorg Med Chem Lett, 2014):

Legend:
[1] = Antiproliferative activity against human HCT116 cells after 24 hrs by MTT assay; assay type: functional, cell-based; conditions: HCT-116, 24 h
Method in brief: (§1)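 MTT proliferation assay on HUVECs and on HepG2, A375, U251, B16 and HCT116 cells. Results reported as IC50.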

B16 = assay: Antiproliferative activity against mouse B16 cells after 24 hrs by MTT assay; assay type: functional, cell-based; conditions: B16, 24 h; method in brief: as §1
HUVEC [2] = assay: Antiangiogenic activity against HUVEC assessed as inhibition of capillary-like tube formation at 5 uM after 8 hrs by Matrigel assay relative to control; assay type: functional; conditions: Homo sapiens
Method in brief: (§2)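 HUVECs (1 × 10^4 cells) suspended in EBM-2 with vehicle or compound at 1.0 or 5.0 μM and plated on Matrigel. Incubated 8 h at 37 °C. Capillary networks photographed at 100× and quantified. Inhibition of tube-like structure formation expressed relative to vehicle group.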

HUVEC [3] = assay: Antiangiogenic activity against HUVEC assessed as inhibition of capillary-like tube formation at 1 uM after 8 hrs by Matrigel assay relative to control; assay type: functional; conditions: Homo sapiens; method in brief: as §2
HUVEC [4] = assay: Antiproliferative activity against HUVEC after 24 hrs by MTT assay; assay type: functional, cell-based; conditions: Homo sapiens; method in brief: as §1
HUVEC [5] = assay: Antimigratory activity in HUVEC assessed as migration into wound area at 1 uM after 24 hrs relative to vehicle treated control; assay type: functional, Homo sapiens
Method in brief: (§3)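 Wound-healing assay. HUVEC monolayers scratched with a pipette, then treated with vehicle or the indicated compound concentrations. Photographs taken at 0 h and 24 h at 50×, and migration rate into the wound calculated. Mean ± SD from three independent experiments.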

Danio rerio = species on record: Danio rerio; assay: Antiangiogenic activity in Flk-1-GFP transgenic zebrafish embryo after 24 hrs; assay type: functional, organism-based
Method in brief: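 Zebrafish embryos exposed to compound at 1.25 or 2.5 μM, or to vehicle, for 24 h. Read-out is formation of the subintestinal vessel (SIV) basket-like structure, compared with vehicle-treated embryos.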

U-251 = assay: Antiproliferative activity against human U251 cells after 24 hrs by MTT assay; assay type: functional, cell-based; conditions: U-251, 24 h; method in brief: as §1
A-375 = assay: Antiproliferative activity against human A375 cells after 24 hrs by MTT assay; assay type: functional, cell-based; conditions: A-375, 24 h; method in brief: as §1
HepG2 = assay: Antiproliferative activity against human HepG2 cells after 24 hrs by MTT assay; assay type: functional, cell-based; conditions: HepG2, 24 h; method in brief: as §1
HUVEC [6] = assay: Antimigratory activity in HUVEC assessed as migration into wound area at 0.5 uM after 24 hrs relative to vehicle treated control; assay type: functional, Homo sapiens; method in brief: as §3

Row | SMILES | IC50 [1] [µM] | IC50 (B16) [µM] | inhibition at 5 µM (HUVEC [2]) [%] | inhibition at 1 µM (HUVEC [3]) [%] | IC50 (HUVEC [4]) [µM] | Activity (HUVEC [5]) [%] | inhibition (Danio rerio) | IC50 (U-251) [µM] | IC50 (A-375) [µM] | IC50 (HepG2) [µM] | Activity (HUVEC [6]) [%]
1 | COc1cc(OC)c(-c2coc3cc(OCC=C(C)C)ccc3c2=O)cc1OC | 0.68 | 1.09 | 88.3 | 78.2 | 3.8 | 8.45 | Dose-dependent effect | 3.5 | 1.58 | 0.28 | 35.36
2 | COc1cccc(C(=O)Oc2ccc3c(=O)c(-c4cc(OC)c(OC)cc4OC)coc3c2)c1 | > 10 | > 10 |  |  | > 10 |  |  | > 10 | > 10 | > 10 | 
3 | CCOc1ccc(-c2coc3c4c(ccc3c2=O)OC(C)(C)C=C4)cc1 | > 10 | > 10 |  |  | > 10 |  |  | > 10 | > 10 | > 10 | 
4 | COc1cc(OC)c(-c2coc3c4c(ccc3c2=O)OC(C)(C)C=C4)cc1OC | 2.36 | 1.23 | 65.4 | 23.7 | 7.45 | 1.65 | Dose-dependent effect | 4.1 | 1.85 | 1.77 | 74.26
